Published values of several laboratories.
Each line is one published result; the experiments were not run side by side.
JAK2: Tyrosine-protein kinase JAK2 (JAK2, Homo sapiens, UniProt O60674)
JAK2 JH1: Tyrosine-protein kinase JAK2, JH1 (JAK2, Homo sapiens, UniProt O60674)

target | read-out | mode | technique | concentration | measurement | result | SMILES
JAK2 | enzyme activity | inhibitor | – | 1 µM | inhibition | -6% | COc1cc2ncnc(Nc3ccc(Oc4ccccc4)cc3C)c2cc1OC
JAK2 JH1 | cell-free assay | inhibitor | – | 20 µM | remaining signal | 2% | Nc1ncnc2occ(-c3ccc(NC(=O)Nc4cc(C(F)(F)F)ccc4F)cc3)c12
JAK2 | cell-free assay | – | – | 0.5 µM | remaining signal | 98.2% | CNC(=O)c1cc(Oc2ccc(NC(=O)Nc3ccc(Cl)c(C(F)(F)F)c3)cc2)ccn1
JAK2 | enzyme activity | inhibitor | radiometric | 1 µM | remaining activity | 68% | O=C(NCCCNc1nc(Nc2cccc(NC(=O)N3CCCC3)c2)ncc1C1CC1)C1CCC1
JAK2 | enzyme activity | inhibitor | – | 10 µM | remaining activity | 79% | FC(F)c1nc2ccccc2n1-c1nc(N2CCOCC2)nc(N2CCOCC2)n1
JAK2 | enzyme activity | inhibitor | radiometric | 1 µM | remaining activity | 67% | Cc1nn(CC(F)(F)F)cc1Nc1ncc(Br)c(NCCCNC(=O)C2CCC2)n1
JAK2 | enzyme activity | inhibitor | radiometric | 1 µM | activity vs control | 74% | FC(F)(F)Oc1cccc(-c2cnc3ccc(-c4ccncc4)nn23)c1
JAK2 | enzyme activity | inhibitor | – | 10 µM | inhibition | -4% | O=C(CSc1nc2nccnc2c(=O)n1CCc1ccccc1)Nc1nccs1
JAK2 JH1 | cell-free assay | – | competition with immobilised ligand | 0.1 µM | remaining binding | 75% | Cc1c[nH]c2nccc(Oc3c(F)cc(Nc4cc(Cl)nc(N)n4)cc3F)c12
JAK2 JH1 | cell-free assay | – | – | 1 µM | remaining signal | 74% | c1cnn2ncc(-c3ccnc(N4CCC45COC5)n3)c2c1
JAK2 | cell-free assay | – | – | 0.5 µM | remaining signal | 88.8% | CCN(CC)CCNC(=O)c1c(C)[nH]c(/C=C2\C(=O)Nc3ccc(F)cc32)c1C
JAK2 JH1 | cell-free assay | – | competition with immobilised ligand | 1 µM | remaining binding | 100% | O=C1CCc2cc(Nc3cc(OC4CCOCC4)c([N+](=O)[O-])cc3Cl)ccc2N1
JAK2 | enzyme activity | inhibitor | radiometric | 1 µM | remaining activity | 99% | Cc1nn(CC(F)(F)F)cc1Nc1ncc(C2CC2)c(NCCCNC(=O)C2CCC2)n1
JAK2 JH1 | cell-free assay | – | – | 1 µM | remaining signal | 90% | C[C@@H]1CCN(c2nccc(-c3cnn4ncccc34)n2)C1
JAK2 | enzyme activity | inhibitor | radiometric | 1 µM | remaining activity | 6% | O=C(NCCCNc1nc(Nc2cccc(NC(=O)N3CCCC3)c2)ncc1I)c1cccs1
JAK2 | enzyme activity | inhibitor | FRET | 1 µM | inhibition | < 15% | CCOc1cc(-c2nncn2C)ccc1Nc1ncc2cc(C)nc(NCC(C)(C)C)c2n1
JAK2 | cell-free assay | – | – | 0.5 µM | remaining signal | 94.6% | O=C1NC(=O)c2cc(Nc3ccc(F)cc3)c(Nc3ccc(F)cc3)cc21

target | read-out | mode | technique | concentration | measurement | result | SMILES
Tyrosine-protein kinase JAK2, JH1 (JAK2, Homo sapiens, UniProt O60674, V617F) | enzyme activity | inhibitor | – | 1 µM | inhibition | -4% | COc1cc2ncnc(Nc3ccc(Oc4ccccc4)c(C)c3C)c2cc1OC
JAK2 | enzyme activity | inhibitor | radiometric | 1 µM | remaining activity | 88% | O=C(NCCCNc1ccnc(Nc2cccc(NC(=O)N3CCCC3)c2)n1)C1CCC1
JAK2 | enzyme activity | inhibitor | – | 10 µM | inhibition | 36% | Cc1ccc(Nc2nccc(N(C)c3ccc4c(C)n(C)nc4c3)n2)cc1S(N)(=O)=O
JAK2 | enzyme activity | inhibitor | – | 0.1 µM | activity vs control | 78% | Cc1cc(NC(=O)c2cccc3cc(-c4cccc5[nH]nc(N)c45)ccc23)ccc1F
JAK2 JH1 | binding | – | competition with immobilised ligand | 1 µM | remaining binding | 61% | Cc1nc(N2CC[C@@H](O)C2)ncc1-c1cc(C(F)(F)F)cc2[nH]ncc12
JAK2 | enzyme activity | inhibitor | – | 1 µM | inhibition | < 10% | CCCS(=O)(=O)Nc1ccc(F)c(C(=O)c2c[nH]c3ncc(-c4ccc(Cl)cc4)cc23)c1F
JAK2 | enzyme activity | inhibitor | radiometric | 1 µM | remaining activity | 71% | COc1cc(Nc2cnc(C#N)c(O[C@H](C)CN(C)C)n2)ncc1-c1cnn(C)c1
JAK2 JH1 | cell-free assay | – | competition with immobilised ligand | 1 µM | remaining binding | 100% | COc1cccc(CNC(=O)c2nc3scc(COCc4ccc(C(=O)O)cc4)c3c(=O)[nH]2)c1
JAK2 | enzyme activity | inhibitor | radiometric | 1 µM | remaining activity | 114% | Cc1nn(CC(F)(F)F)cc1Nc1nccc(NCCCNC(=O)C2CCC2)n1
JAK2 JH1 | cell-free assay | – | competition with immobilised ligand | 0.1 µM | remaining binding | 100% | O=C(NCCCC1CCCCC1)c1ccc(CNC(=O)c2cnn(-c3ccccc3)c2C(F)(F)F)cc1
JAK2 | enzyme activity | inhibitor | – | 1 µM | activity vs control | 100% | Cc1ccc(C(=O)NCc2ccsc2)cc1C#Cc1cn(C(C)C)c2ncnc(N)c12
JAK2 JH1 | cell-free assay | – | competition with immobilised ligand | 0.1 µM | remaining binding | 100% | COCCOc1nc(-c2ccc(Cl)nc2)nc2c1CN(C(=O)c1ncn3ccccc13)CC2
JAK2 | cell-free assay | – | – | 0.5 µM | remaining signal | 1.37% | CC(C)(C)c1nc2c3cc[nH]c(=O)c3c3cc(F)ccc3c2[nH]1
JAK2 JH1 | cell-free assay | – | competition with immobilised ligand | 1 µM | remaining binding | 100% | CS(=O)(=O)c1cc(C2(NC(=O)c3cncc4c3cnn4-c3ccc(F)cc3)CC2)ccn1
JAK2 | enzyme activity | inhibitor | – | 1 µM | inhibition | 2% | C=CC(=O)Nc1cc(Nc2nccc(Nc3cc(Cl)c(F)cc3C(C)(C)O)n2)c(OC)cc1N1CC[C@@H](N(C)C)C1
JAK2 JH1 | cell-free assay | – | competition with immobilised ligand | 1 µM | remaining binding | 53% | CCS(=O)(=O)c1cc2cc(C[C@](O)(CC(C)(C)c3ccc(F)cc3C(N)=O)C(F)(F)F)[nH]c2cn1
JAK2 | enzyme activity | inhibitor | – | 1 µM | inhibition | -20% | CN1CC(Oc2cnc(C#N)cc2-c2ccn3nc(NC(=O)C4CC4)cc3c2)C1
